Assay outcomes as filed in PubChem.
Shown are actives, neighbours in structure and some others; about 8.8% of the full set was active somewhere.
RORA act = activators of human nuclear receptor RORA | hit rate 1.5% among 65,000 | CHO-K1 Gal4-RORA LBD luciferase reporter, luminescence; percent increase over mock-subtracted basal signal | P35398 | activation, % at 10 µM;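 active = activation above the mean of all tested compounds plus 3 SD, cut at about 49% in these data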;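 note: 0% = DMSO-treated RORA cells and 100% = added signal equal to DMSO minus mock-transfected cells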
M1 ag = agonists of M1 muscarinic receptor. CHO-M1 cells, Fluo-4 calcium fluorescence, agonist mode; hits give high values. B-score at 10 µM. hit rate 3% among 64,000. AID 626;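 active = fluorescence rise, raw or as B-score row- and column-corrected plate score, outside the 99.7% band of its plate's samples, either direction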
M1 antag = M1 muscarinic receptor (rat) antagonism; P08482; CHO-M1 cells, Fluo-4 calcium, ACh EC80 antagonist mode; hits give low values; B-score at 10 µM; hit rate 3.4% among 64,000; AID 628;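 active = calcium fluorescence response, raw or row-and-column corrected B-score, differing from the plate sample mean either way at a set confidence level, mostly lower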
S1P3 ag = S1P3 (human) receptor agonism; Q99500; S1P3 NFAT-BLA reporter cells, FRET ratio; relative to 1 µM S1P, basal subtracted; activation, % at 4.5 µM; hit rate 0.1% among 60,000;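 active = activation above the screen-wide mean plus 3 SD, cut at about 4.5% in these data, passing the limit was not always enough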
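Material: Human S1P3 NFAT-BLA reporter CHO cells | Incubation: Overnight plating, 4 h compound 37 °C, 2 h substrate RT | Signal: FRET β-lactamase substrate fluorescence, excitation 405 nm, 460/535 nm emission ratio, background-subtracted | Compound: 4.5 µM final, single dose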
S1P1 ag pot = activates or potentiates agonism at human S1P1 receptor. P21453. S1P1 CRE-bla cells, forskolin, beta-lactamase FRET, potentiator mode; S1P1 agonist co-added at EC20, 2 nM; 100% = saturating reference agonist, 0% = basal. activation, % at 9.5 µM. hit rate 0.57% among 56,000;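 active = activation above a cutoff set at the mean activation of all tested compounds plus 3 SD, cut at about 54% in these data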;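 note: forskolin at 4 µM as EC80 and the EC20 agonist is SEW2871; 100% = SEW2871 at its EC100 plus forskolin at EC80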
Target sequence (P21453 whole entry, looked up): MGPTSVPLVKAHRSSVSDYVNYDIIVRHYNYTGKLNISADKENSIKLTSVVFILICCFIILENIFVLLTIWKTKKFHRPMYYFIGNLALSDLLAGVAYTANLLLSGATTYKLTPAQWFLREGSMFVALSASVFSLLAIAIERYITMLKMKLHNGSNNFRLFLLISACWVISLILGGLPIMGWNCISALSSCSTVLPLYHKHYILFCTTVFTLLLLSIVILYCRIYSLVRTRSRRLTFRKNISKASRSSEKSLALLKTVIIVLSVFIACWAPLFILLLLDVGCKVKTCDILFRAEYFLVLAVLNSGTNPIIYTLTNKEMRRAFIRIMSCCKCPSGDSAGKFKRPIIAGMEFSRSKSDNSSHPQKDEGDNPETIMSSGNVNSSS
SF1 activator = activators of human nuclear receptor SF-1 | CHO-K1 Gal4-SF-1 LBD luciferase reporter; % increase over DMSO SF-1-specific signal | activation, % at 10 µM | hit rate 1.9% among 65,000;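 active = activation above the mean activation of all tested compounds plus 3 SD, cut at about 50% in these data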
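System: CHO-K1 cells with Gal4–hSF-1 LBD chimera plus Gal4-driven luciferase; quantity: 4,000 CHO-K1 cells per well; compound: one dose, 10 µM compound, 1% DMSO; times: 20 h compound treatment, 37 °C; measured by: SteadyLite luciferase luminescence; read-out: percent activation versus DMSO; benchmarks: DMSO and mock-transfected background; replicates: one test per compound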
M1 ag confirm = rat M1 muscarinic agonism, confirmation | CHO-M1 cells, Fluo-4 calcium fluorescence, agonist mode; actives lie on both sides | hit rate 19% among 1,700 | fluorescence change (max-min) at 10 µM | AID 1488 | shares compounds with M1 ag;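 active = fluorescence change differs from the solvent-only DMSO control mean at a set confidence level in both duplicate runs; inconclusive = differs from solvent-only control mean in just one of two runs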;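 note: an EC20 dose of acetylcholine follows compound addition during the same imaging run; raw fluorescence intensity difference in instrument units with no normalization to controls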
M4 ag counter = counter-screen for M1 agonists: activity at rat M4 receptor; shares compounds with M1 ag; CHO M4/Gqi5 cells, Fluo-4 calcium fluorescence, agonist mode; actives lie on both sides; fluorescence change (max-min) at 10 µM; hit rate 9% among 1,700; AID 1741;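 active = fluorescence change differing from the plate's solvent-only control wells at 99.7% confidence in both duplicates, whether higher or lower; inconclusive = differs from solvent controls in only one of two duplicates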
M1 antag confirm = confirmation of rat M1 muscarinic receptor antagonists; CHO-M1 cells, Fluo-4 calcium, ACh EC80 antagonism; hits give low values; calcium response (max-min fluorescence) at 10 µM; AID 677; hit rate 43% among 1,700; shares compounds with M1 antag;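 active = calcium response below the same-plate mean of wells given acetylcholine alone at its 80%-effect dose, minus 3 SD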;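 note: raw fluorescence intensity difference in arbitrary instrument units and not normalized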
mGluR4 antag = acts on human mGluR4 in M1 antagonist selectivity test; shares compounds with M1 antag; CHO-mGluR4 calcium flux, Fluo-4 fluorescence, glutamate EC80; hits give low values; fluorescence response (max-min) at 10 µM; hit rate 0.9% among 1,700; AID 678;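 active = fluorescence response below the plate's average for near-maximal glutamate wells, less 3 SD of those wells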;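 note: raw unnormalized fluorescence span taken in the window right after glutamate addition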
* hit, by the source's call; ? = inconclusive; / = not tested or not shown.

SMILES | RORA act | M1 ag | M1 antag | S1P3 ag | S1P1 ag pot | SF1 activator | M1 antag confirm | mGluR4 antag | others
CCc1nnc(NC(=O)c2ccc(N3C(=O)CCC3=O)cc2)s1 | 20 | -2.5* | -3.1* | 0 | 4 | 42 | 694 | 199 | M1 ag confirm=?;M4 ag counter=0.15
CCOc1ccc(N=Cc2c(O)cc(C)oc2=O)cc1 | -10 | -3.4* | -10* | -1 | -77 | -4 | 688 | 203 | M1 ag confirm=-13;M4 ag counter=?
COc1ccc(-c2nnc(SCC(=O)Nc3ncc(C)s3)n2-c2ccccc2)cc1OC | 18 | 1.1 | -0.0089 | 0 | -30 | 33 | / | /
COc1cccc(OCCCCN2CCCCC2)c1 | 6 | 0.11 | -1.2* | -2 | -11 | 10 | 280* | 203
CCn1nc(C(=O)OCC(=O)N2CCc3ccccc32)c2ccccc2c1=O | 3 | 0.98 | 0.85 | 0 | -30 | 8 | / | /
CCn1c(SC(C)C(=O)OC)nnc1-c1c[nH]c2ccccc12 (stereo not given) | -9 | -0.96 | -0.47 | -1 | 3 | 4 | / | /
CCOc1ccccc1NC(=O)CC1Nc2cc(C)c(C)cc2NC1=O (stereo not given) | 10 | -2.3* | -2.6* | 0 | -2 | 2 | 597 | 232 | M1 ag confirm=-10;M4 ag counter=-41
O=C1NC(=O)c2cc(NC(=O)C3CCCCC3)ccc21 | -16 | -0.54 | / | 0 | 0 | 4 | / | /
CCOC(=O)c1ccccc1NC(=O)c1cn(CC)c2nc(C)ccc2c1=O | -24 | 0.96 | -0.33 | 0 | -19 | -7 | / | /
COc1ccc(-n2nnc3c(SCC(=O)N4CCCc5ccccc54)ncnc32)cc1 | -10 | 1.2 | 0.38 | 0 | 0 | -14 | / | /
Cc1onc(-c2ccccc2Cl)c1C(=O)N1CCc2ccccc21 | -22 | 0.63 | -0.024 | 0 | 20 | -16 | / | /
N#CCSc1nnc(COc2ccc3ccccc3c2)o1 | 5 | -1.1 | -0.8 | 0 | 9 | 6 | / | /
CCOC(=O)N1CCN(C(=O)c2oc3ccc(S(=O)(=O)N4CCCCCC4)cc3c2C)CC1 | 14 | -0.15 | -2* | / | / | 8 | 598 | 236
CC(O)(C#CCN1CCCC1)c1ccccc1 (stereo not given) | 4 | -0.93 | -2.3* | 0 | -5 | -20 | 493 | 212
COc1ccccc1-c1noc(-c2ccccc2C(=O)Nc2ccccc2)n1 | 4 | 0.23 | 0.22 | 0 | -1 | 14 | / | /
CSc1nc(SCC(N)=O)c2c3c(sc2n1)CN(C)CC3 | 12 | -0.85 | -5.1* | / | / | 0 | 361* | 253
CCOC(=O)c1sc(NCCNc2nc(C)c(C(=O)OCC)s2)nc1C | 21 | -0.37 | -0.01 | -1 | 4 | -6 | / | /
CC(C)CC(=O)N1CCN(C(=O)c2cccc(F)c2)CC1 | -21 | 0.83 | -2.2* | -1 | 0 | -10 | 622 | 246
CCC(CC)C(=O)Nc1c2c(nn1-c1ccc(OC)cc1)CS(=O)C2 (stereo not given) | -11 | -2.4* | -3.3* | 0 | 2 | 2 | 675 | 175 | M1 ag confirm=?;M4 ag counter=-36
CC(Cc1cccs1)NC(=O)Nc1ccccc1 (stereo not given) | 7 | 0.13 | -3.2* | -2 | 11 | 22 | 588 | 188
Clc1ccc(CN2C3=NCCN3c3ccccc32)cc1Cl | -1 | -1.5 | -3.2* | -1 | 4 | -5 | 399* | 247
Cc1cc(N)n2nc(-c3ccccc3)cc2n1 | / | 1.3 | 0.35 | / | / | / | / | /
